Results: ChEMBL document CHEMBL5579848, “Isothiocyanate-Corticosteroid Conjugates against asthma: Unity makes strength” (Eur J Med Chem, 2024)
In brackets after ≈: the same amount, converted by molar mass. Activity calls are given as the source filed them. The rule behind the calls is not given here.

What was measured:
[1] = Solubility of compound in water at 5 mg incubated at 25 degreeC for 6 hrs by UHPLC analysis; type: physicochemical
Summary of the method: (§1)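 Solid compound (5 mg) was shaken in 1 mL water, PBS (pH 7.4, 50 mM) or pepsin-free SGF (pH 1.2) for 6 h at 25 °C. Suspensions were filtered (0.45 μm) and the filtrate quantified by UHPLC, reported in mg/L; triplicate, mean values.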

[2] = Half life in PBS at pH 7.4 at 100 uM incubated at 37 degreeC up to 24 hrs by UPHLC analysis; type: ADME
Summary of the method: (§2)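 A 10 mM DMSO stock was diluted to 100 μM in PBS (pH 7.4, 50 mM) or pepsin-free SGF (pH 1.2) and held at 37 ± 0.5 °C for 24 h. Timed aliquots were quantified by reverse-phase UHPLC-DAD against calibration curves (1.56–100 ppm), tracking the parent compound plus aminoacetate and corticosteroid metabolites. Pseudo-first-order t1/2 was calculated; n = 3.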

[3] = tested on: RBL-2H3; test: Cytotoxicity against rat RBL-2H3 cells assessed as reduction cell viability at 100 uM after 24 hrs by WST assay; type: toxicity, cell-based; settings: rbl-2h3, 24 h
Summary of the method: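 RBL-2H3 cells were grown in MEM with 10 % FBS, 10^4 cells/well, and attached for 24 h. They were then exposed 24 h to 100 μM compound (final) or 0.1 % DMSO. WST-1 (1:10) was added for 60 min at 37 °C and absorbance read at 450 nm. Viability is expressed as % of vehicle; mean ± SEM.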

[4] = Solubility of compound in simulated gastric fluid at pH 1.2 in absence of pepsin at 5 mg incubated at 25 degreeC for 6 hrs by UHPLC analysis; type: ADME; settings: simulated gastric fluid without pepsin; summary of the method: as §1
[5] = Induction of H2S release in PBS at pH 7.4 at 100 uM measured after 30 mins by free radical analyzer; type: physicochemical; settings: buffer, pH 7.4, 0.5 h
Summary of the method: (§3)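 An H2S-selective mini-electrode was equilibrated in PBS pH 7.4, and compound was added to 100 μM final (1 % DMSO). Amperometric current was recorded for 30 min, with or without L-cysteine 4 mM added 10 min before. Current was converted to H2S using NaHS calibration (1–10 µM, pH 4.0); mean ± SEM.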

[6] = Half life in simulated gastric fluid at pH 1.2 in absence of pepsin at 100 uM incubated at 37 degreeC up to 24 hrs by UPHLC analysis; type: ADME; settings: simulated gastric fluid without pepsin; summary of the method: as §2
[7] = Solubility of compound in PBS at pH 7.4 at 5 mg incubated at 25 degreeC for 6 hrs by UHPLC analysis; type: physicochemical; summary of the method: as §1
[8] = tested on: RBL-2H3; test: Inhibition of mast cell degranulation in DNP-HSA antigen sensitized rat RBL-2H3 cells assessed as reduction in beta-hexoaminosidase release at 100 uM preincubated for 5 mins followed by DNP addition and measured after 1 hr by multiplate reader; type: functional, cell-based; settings: time 65.0 min
Summary of the method: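 RBL-2H3 cells (72×10^3/well) were sensitized overnight with anti-DNP IgE 0.50 µg/ml, then moved to phenol-free DMEM with 1 mg/ml BSA. Cells were preincubated 5 min at 37 °C with 0.1 % DMSO, cromolyn 1 mM or compound 100 μM, then challenged with DNP-HSA 10 ng/ml. After 1 h, supernatant was incubated 1 h with 1.4 mM p-nitrophenyl-N-acetyl-β-D-glucosaminide (citrate pH 4.2), stopped with Trizma pH 9.4, and read at 405 nm.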

[9] = Induction of H2S release in PBS at pH 7.4 at 100 uM pretreated with L-Cys for 10 mins followed by compound addition and measured after 30 mins by free radical analyzer; type: physicochemical; settings: buffer, pH 7.4, 0.5 h; summary of the method: as §3
[10] = target: T1, Albumin (Bos taurus, UniProt P02769); test: Stability in 3% bovine serum albumin assessed as parent compound remaining at 200 uM incubated at 37 degreeC for 10 mins by UHPLC analysis; type: ADME; settings: cattle, 3% bovine serum albumin solution, read-out: Stability
Summary of the method: (§4)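 A 10 mM DMSO stock was diluted to 200 μM in 3 % BSA in PBS and incubated at 37 ± 0.5 °C for up to 4 h. Timed samples were deproteinized with an equal volume of acetonitrile/0.1 % TFA, centrifuged, filtered and quantified by UHPLC. Results are given as pseudo-first-order t1/2 or % parent remaining at 10 min; n ≥ 3.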

[11] = tested on: Mus musculus; test: Anti-asthmatic activity in OVA-induced female BALB/c mouse model assessed as restoration of structure of bronchial epithelium at 3.512 x 10^-6M, ip for 30 min before every ovalbumin challenge on day 0 and 7 and measured after 21 days by H and E staining based microscopic analysis; type: functional, organism-based; settings: dose 3.512 10^-6M, time 21.0 day
Summary of the method: (§5)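 Female BALB/c mice (20 g, 8 weeks) sensitized s.c. with 100 μg ovalbumin adsorbed to 13.3 mg aluminum hydroxide gel (0.4 ml) on days 0 and 7; saline controls. Test agent (1–2 mg/kg, or equimolar 3,51 × 10^-6 mol) or vehicle given ip 30 min before each OVA dose. Killed day 21 by enflurane overdose; lungs, bronchi, blood collected.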

[12] = tested on: Mus musculus; test: Anti-asthmatic activity in OVA-induced female BALB/c mouse model assessed as reduction in detachment of the lamina propria at 2 mg/kg, ip for 30 min before every ovalbumin challenge on day 0 and 7 and measured after 21 days by H and E staining based microscopic analysis; type: functional, organism-based; settings: time 21.0 day; summary of the method: as §5
[13] = tested on: Mus musculus; test: Anti-asthmatic activity in OVA-induced female BALB/c mouse model assessed as reduction in thickening of airway smooth muscle layer at 2 mg/kg, ip for 30 min before every ovalbumin challenge on day 0 and 7 and measured after 21 days by H and E staining based microscopic analysis; type: functional, organism-based; settings: time 21.0 day; summary of the method: as §5
[14] = tested on: Mus musculus; test: Anti-asthmatic activity in OVA-induced female BALB/c mouse model assessed as reduction in cell infiltration at 1 mg/kg, ip for 30 min before every ovalbumin challenge on day 0 and 7 and measured after 21 days by H and E staining based microscopic analysis; type: functional, organism-based; settings: time 21.0 day; summary of the method: as §5
[15] = tested on: Mus musculus; test: Anti-asthmatic activity in OVA-induced female BALB/c mouse model assessed as restoration of structure of airway smooth muscle at 3.512 x 10^-6M, ip for 30 min before every ovalbumin challenge on day 0 and 7 and measured after 21 days by H and E staining based microscopic analysis; type: functional, organism-based; settings: dose 3.512 10^-6M, time 21.0 day; summary of the method: as §5
[16] = tested on: Mus musculus; test: Anti-asthmatic activity in OVA-induced ip dosed female BALB/c mouse model assessed as reduction in pulmonary IL-13 level administered for 30 min before every ovalbumin challenge on day 0 and 7 and measured after 21 days by ELISA; type: functional, organism-based; settings: dose 1-2 mg/kg, time 21.0 day; summary of the method: as §5
[17] = tested on: Mus musculus; test: Anti-asthmatic activity in OVA-induced female BALB/c mouse model assessed as reduction in alpha-SMA positive muscle layers at 3.512 x 10^-6M, ip for 30 min before every ovalbumin challenge on day 0 and 7 and measured after 21 days by immunohistochemical staining based microscopic analysis; type: functional, organism-based; settings: dose 3.512 10^-6M, time 21.0 day; summary of the method: as §5
[18] = tested on: Mus musculus; test: Anti-asthmatic activity in OVA-induced female BALB/c mouse model assessed as restoration of structure of alveolar septa at 3.512 x 10^-6M, ip for 30 min before every ovalbumin challenge on day 0 and 7 and measured after 21 days by H and E staining based microscopic analysis; type: functional, organism-based; settings: dose 3.512 10^-6M, time 21.0 day; summary of the method: as §5
[19] = tested on: Mus musculus; test: Anti-asthmatic activity in OVA-induced female BALB/c mouse model assessed as reduction in detachment of the lamina propria at 1 mg/kg, ip for 30 min before every ovalbumin challenge on day 0 and 7 and measured after 21 days by H and E staining based microscopic analysis; type: functional, organism-based; settings: time 21.0 day; summary of the method: as §5
[20] = target: T1, Albumin; test: Half life in 3% bovine serum albumin at 200 uM incubated up to 4 hrs by UHPLC analysis; type: ADME; settings: cattle, 3% bovine serum albumin solution; summary of the method: as §4
[21] = tested on: Mus musculus; test: Anti-asthmatic activity in OVA-induced female BALB/c mouse model assessed as reduction in cell infiltration at 2 mg/kg, ip for 30 min before every ovalbumin challenge on day 0 and 7 and measured after 21 days by H and E staining based microscopic analysis; type: functional, organism-based; settings: time 21.0 day; summary of the method: as §5
[22] = tested on: Mus musculus; test: Anti-asthmatic activity in OVA-induced female BALB/c mouse model assessed as reduction in thickening of airway smooth muscle layer at 1 mg/kg, ip for 30 min before every ovalbumin challenge on day 0 and 7 and measured after 21 days by H and E staining based microscopic analysis; type: functional, organism-based; settings: time 21.0 day; summary of the method: as §5
[23] = tested on: Mus musculus; test: Anti-asthmatic activity in OVA-induced female BALB/c mouse model assessed as reduction in alpha-SMA positive muscle layers at 1 to 2 mg/kg, ip for 30 min before every ovalbumin challenge on day 0 and 7 and measured after 21 days by immunohistochemical staining based microscopic analysis; type: functional, organism-based; settings: dose 1-2 mg/kg, time 21.0 day; summary of the method: as §5
[24] = tested on: Mus musculus; test: Anti-asthmatic activity in OVA-induced ip dosed female BALB/c mouse model assessed as inhibition of bronchial hyperreactivity administered 30 min prior to every ovalbumin challenge on day 0 and 7 and measured after 21 days by isometric force transducer analysis; type: functional, organism-based; settings: dose 1-2 mg/kg, time 21.0 day; summary of the method: as §5
[25] = tested on: Mus musculus; test: Anti-asthmatic activity in OVA-induced female BALB/c mouse model assessed as reduction in IgE level in plasma at 2 mg/kg, ip for 30 min before every ovalbumin challenge on day 0 and 7 and measured after 21 days by ELISA; type: functional, organism-based; settings: time 21.0 day; summary of the method: as §5
[26] = tested on: Mus musculus; test: Anti-asthmatic activity in OVA-induced female BALB/c mouse model assessed as inhibition of bronchial hyperreactivity at 3.512 x 10^-6M, ip for 30 min before every ovalbumin challenge on day 0 and 7 and measured after 21 days by isometric force transducer analysis; type: functional, organism-based; settings: dose 3.512 10^-6M, time 21.0 day; summary of the method: as §5
[27] = tested on: Mus musculus; test: Anti-asthmatic activity in OVA-induced female BALB/c mouse model assessed as reduction in lung damage at 3.512 x 10^-6M, ip for 30 min before every ovalbumin challenge on day 0 and 7 and measured after 21 days by H and E staining based microscopic analysis; type: functional, organism-based; settings: dose 3.512 10^-6M, time 21.0 day; summary of the method: as §5
[28] = tested on: Mus musculus; test: Anti-asthmatic activity in OVA-induced female BALB/c mouse model assessed as reduction in IgE level in plasma at 3.512 x 10^-6M, ip for 30 min before every ovalbumin challenge on day 0 and 7 and measured after 21 days by ELISA; type: functional, organism-based; settings: dose 3.512 10^-6M, time 21.0 day; summary of the method: as §5
[29] = tested on: Mus musculus; test: Anti-asthmatic activity in OVA-induced female BALB/c mouse model assessed as reduction in pulmonary IL-13 level at 3.512 x 10^-6M, ip for 30 min before every ovalbumin challenge on day 0 and 7 and measured after 21 days by ELISA; type: functional, organism-based; settings: dose 3.512 10^-6M, time 21.0 day; summary of the method: as §5

T1 sequence (P02769 whole entry): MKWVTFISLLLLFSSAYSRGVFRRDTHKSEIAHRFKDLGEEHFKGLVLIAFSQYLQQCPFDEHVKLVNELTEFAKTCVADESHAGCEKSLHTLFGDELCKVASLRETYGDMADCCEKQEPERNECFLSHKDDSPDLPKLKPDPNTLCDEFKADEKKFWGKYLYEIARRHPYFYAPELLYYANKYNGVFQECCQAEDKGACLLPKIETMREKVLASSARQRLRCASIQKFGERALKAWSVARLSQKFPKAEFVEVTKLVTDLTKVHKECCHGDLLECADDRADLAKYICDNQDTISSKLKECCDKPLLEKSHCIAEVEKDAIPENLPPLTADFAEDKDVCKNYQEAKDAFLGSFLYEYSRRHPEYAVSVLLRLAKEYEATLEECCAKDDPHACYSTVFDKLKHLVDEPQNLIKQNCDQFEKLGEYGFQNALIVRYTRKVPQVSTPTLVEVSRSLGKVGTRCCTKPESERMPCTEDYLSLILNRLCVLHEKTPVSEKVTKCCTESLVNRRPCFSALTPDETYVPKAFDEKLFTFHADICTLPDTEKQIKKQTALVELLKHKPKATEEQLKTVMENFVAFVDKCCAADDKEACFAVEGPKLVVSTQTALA

| solubility at 6 h [1] | half-life at 100 µM [2] | solubility at 6 h [4] | Activity [5] | half-life at 100 µM [6] | solubility at 6 h [7] | Activity [9] | half-life at 200 µM [20] | Structure (SMILES) | Activity [3] | inhibition [8] | other results |
| --- | --- | --- | --- | --- | --- | --- | --- | --- | --- | --- | --- |
| 0.14 µg/mL (≈ 0.285 µM) | 0.7 h | < 0.1 µg/mL | ~ 2 uM | 10 h | < 0.1 µg/mL | ~ 2 uM |  | C[C@@H]1C[C@H]2[C@@H]3CCC4=CC(=O)C=C[C@]4(C)[C@@]3(F)[C@@H](O)C[C@]2(C)[C@@]1(O)C(=O)COC(=O)CN=C=S | Non-Toxic | Active | remaining at 10 min, 200 µM [10]: 6% |
| 0.55 µg/mL (≈ 0.965 µM) | > 24 h | < 0.1 µg/mL | ~ 2 uM | > 24 h | 0.25 µg/mL (≈ 0.439 µM) | ~ 2 uM | 1.4 h | C[C@]12C=CC(=O)C=C1CC[C@@H]1[C@@H]2[C@@H](O)C[C@@]2(C)[C@H]1C[C@H]1O[C@@H](C3CCCCC3)O[C@]12C(=O)COC(=O)CN=C=S | Non-Toxic | Active | Activity [11]: Active; Activity [12]: Active; Activity [13]: Active; Activity [14]: inactive; Activity [15]: Active; Activity [16]: Dose-Dependent Effect; Activity [17]: Active; Activity [18]: Active; Activity [19]: inactive; Activity [21]: Active; Activity [22]: inactive; Activity [23]: Active; inhibition [24]: Dose-Dependent Effect; Activity [25]: Active |
|  |  |  |  |  |  |  |  | C[C@]12C=CC(=O)C=C1CC[C@@H]1[C@@H]2[C@@H](O)C[C@@]2(C)[C@H]1C[C@H]1O[C@@H](C3CCCCC3)O[C@]12C(=O)COC(=O)CN |  | Active | Activity [26]: inactive; Activity [27]: inactive; Activity [28]: Active; Activity [29]: inactive |
|  |  |  |  |  |  |  |  | C[C@]12C=CC(=O)C=C1CC[C@@H]1[C@@H]2C(=O)C[C@@]2(C)[C@H]1CC[C@]2(O)C(=O)COC(=O)CN |  | Active |  |
| < 0.1 µg/mL | > 24 h | 0.16 µg/mL (≈ 0.278 µM) | Active | > 24 h | 0.12 µg/mL (≈ 0.208 µM) | Active | 1 h | CCCCC(=O)O[C@]1(C(=O)COC(=O)CN=C=S)[C@@H](C)C[C@H]2[C@@H]3CCC4=CC(=O)C=C[C@]4(C)[C@@]3(F)[C@@H](O)C[C@@]21C | Toxic |  |  |
